Reference: ChEMBL document CHEMBL1287681, “Tetrahydrocarboline analogs as MCH-1 antagonists” (Bioorg Med Chem Lett, 2010)
In brackets after ≈: the same amount, converted by molar mass.

Key:
[1] = Half life in mouse liver microsome; type: ADME; details: liver microsomes
Procedure, shortened: (§1)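 Half-life in mouse or human liver microsomes, reported in min.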

Cytochrome P450 3A4 = Cytochrome P450 3A4 (Homo sapiens, UniProt P08684); assay: Inhibition of CYP3A4; type: ADME
[2] = Half life in human liver microsome; type: ADME; details: liver microsomes; procedure, shortened: as §1
Cytochrome P450 1A2 = biological target: T1, Cytochrome P450 1A2 (Homo sapiens, UniProt P05177); assay: (§2) Inhibition of CYP1A2; type: ADME
T1 sequence (P05177 whole entry): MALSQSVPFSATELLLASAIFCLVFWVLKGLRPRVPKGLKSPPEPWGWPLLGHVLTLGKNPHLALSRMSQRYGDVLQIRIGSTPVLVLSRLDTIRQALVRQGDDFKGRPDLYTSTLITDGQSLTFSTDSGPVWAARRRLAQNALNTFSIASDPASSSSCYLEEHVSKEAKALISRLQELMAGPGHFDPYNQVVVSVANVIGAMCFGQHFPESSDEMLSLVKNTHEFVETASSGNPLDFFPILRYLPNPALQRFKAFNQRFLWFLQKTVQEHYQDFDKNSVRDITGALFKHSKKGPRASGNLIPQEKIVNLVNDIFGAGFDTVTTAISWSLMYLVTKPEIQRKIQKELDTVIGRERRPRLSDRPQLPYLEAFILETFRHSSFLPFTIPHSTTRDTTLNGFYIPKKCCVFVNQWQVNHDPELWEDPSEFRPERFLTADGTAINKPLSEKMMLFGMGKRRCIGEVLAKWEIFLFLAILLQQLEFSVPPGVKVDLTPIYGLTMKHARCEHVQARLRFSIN

Cytochrome P450 2B6 = biological target: T2, Cytochrome P450 2B6 (Homo sapiens, UniProt P20813); assay: Inhibition of CYP2B6; type: ADME
T2 sequence (P20813 whole entry): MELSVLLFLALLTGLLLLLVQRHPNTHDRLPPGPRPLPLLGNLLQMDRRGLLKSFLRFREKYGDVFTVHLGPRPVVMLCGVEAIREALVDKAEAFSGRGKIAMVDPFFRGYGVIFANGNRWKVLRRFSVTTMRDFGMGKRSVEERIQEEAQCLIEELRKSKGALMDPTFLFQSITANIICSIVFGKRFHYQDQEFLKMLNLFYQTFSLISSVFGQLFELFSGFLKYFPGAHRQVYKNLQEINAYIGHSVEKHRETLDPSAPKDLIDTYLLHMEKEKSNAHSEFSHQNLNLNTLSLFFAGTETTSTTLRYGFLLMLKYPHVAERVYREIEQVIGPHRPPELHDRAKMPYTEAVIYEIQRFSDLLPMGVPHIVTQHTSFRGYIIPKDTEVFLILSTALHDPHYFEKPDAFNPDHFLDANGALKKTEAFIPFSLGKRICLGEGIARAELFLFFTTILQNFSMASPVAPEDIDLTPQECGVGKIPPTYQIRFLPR

[3] = Aqueous solubility of the compound in PBS buffer at pH 7.4 after 24 hrs; type: physicochemical
Procedure, shortened: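 Solubility measured in PBS at pH 7.4 after a 24 h equilibration period.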

[4] = biological target: T3, Melanin-concentrating hormone receptor 1 (Homo sapiens, UniProt Q99705); assay: Displacement of [3H]4-(benzyloxy)-1-(1-(2-(pyrrolidin-1-yl)ethyl)-1H-indazol-5-yl)pyridin-2(1H)-one from MCH-1 receptor expressed in CHO-K1 cells; type: cell-based
Procedure, shortened: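 Membranes from stable CHO-K1 cells expressing human MCH-1 receptor (8.92 µg protein) incubated 60 min at 25 °C with 1.4 nM tritiated indazolyl-pyridinone radioligand ± test compound in 50 mM Tris–HCl, pH 7.4. Nonspecific binding defined with 50 µM of a piperazinylpropyl urea ligand. Values are means of at least two determinations, each within 40% of the mean.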

Cytochrome P450 2D6 = Cytochrome P450 2D6 (Homo sapiens, UniProt P10635); assay: Inhibition of CYP2D6; type: ADME
[5] = Ratio of drug level in brain to plasma in lean mouse at 10 mg/kg, po; details: read-out: BPR
[6] = Plasma protein binding in DIO mouse at 30 mg/kg, po; type: ADME, organism-based; parameters: dose 30 mg/kg, route oral; details: read-out: PPB (converted)
Procedure, shortened: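 Mouse plasma protein binding determined by ultrafiltration.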

[7] = AUC (0 to 6 hrs) in DIO mouse at 30 mg/kg, po; type: ADME, organism-based; parameters: time < 6 hr, dose 30 mg/kg, route oral; details: plasma
Procedure, shortened: (§3)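 DIO mice given 30 mg/kg orally. Plasma (ng/mL) and brain (ng/g) concentrations measured 6 h post dose; AUC determined from 0 to 6 h.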

[8] = Drug level in DIO mouse plasma at 30 mg/kg, po after 6 hrs; type: ADME, organism-based; parameters: dose 30 mg/kg, route oral; procedure, shortened: as §3
[9] = test system: panel of 30 GPCRs and transporters (off-target); assay: Inhibition of panel of 30 GPCRs and transporters at 1 uM
Mus musculus [10] = assay: Antiobesity activity in diet-induced obese mouse assessed as reduction in body weight at 30 mg/kg qd; type: functional; parameters: scale not given: the % may be the effect or the level left
Procedure, shortened: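 Male C57BL/6J diet-induced obese mice dosed orally once daily, 30 mg/kg in 1% methylcellulose in water, for 5 days. Body weight tracked daily; % difference from vehicle control on Day 6. Adjusted means, n = 8–10, ANCOVA with Day 1 body weight as covariate, then Dunnett's test.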

[11] = Drug level in DIO mouse brain at 30 mg/kg, po after 6 hrs; type: ADME, organism-based; parameters: dose 30 mg/kg, route oral; details: read-out: Drug uptake; procedure, shortened: as §3
[12] = Ratio of drug level in brain to plasma in DIO mouse at 30 mg/kg, po; details: read-out: BPR
[13] = biological target: T3, Melanin-concentrating hormone receptor 1; assay: Antagonist activity at MCH-1 receptor; type: functional
Procedure, shortened: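 Functional antagonism read as Ca2+ mobilization in an Aequorin cell line expressing recombinant MCH-1 receptor, run by a contract lab.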

[14] = Ionisation constant for the compound; type: physicochemical
Mus musculus [15] = assay: Antiobesity activity in diet-induced obese mouse assessed as reduction in body weight at 60 mg/kg qd; type: functional; parameters: scale not given: the % may be the effect or the level left
CYP1A2 = biological target: T4, CYP1A2 (Homo sapiens, UniProt P05177); assay: as §2; type: ADME
T4 sequence (P05177 whole entry): T1 sequence (P05177 whole entry)

Mus musculus [16] = assay: Antiobesity activity in diet-induced obese mouse assessed as reduction in body weight at 30 mg/kg bid; type: functional; parameters: scale not given: the % may be the effect or the level left
Cytochrome P450 2C19 = Cytochrome P450 2C19 (Homo sapiens, UniProt P33261)
[17] = Stability in human liver microsome assessed as compound remaining after 1 hr; type: ADME; details: liver microsomes, read-out: Stability
Procedure, shortened: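 Human liver microsome incubation; percentage of parent remaining after 1 h.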

Cytochrome P450 2C9 = Cytochrome P450 2C9 (Homo sapiens, UniProt P11712)
Chain of Cytochrome P450 2C9 (P11712 whole entry): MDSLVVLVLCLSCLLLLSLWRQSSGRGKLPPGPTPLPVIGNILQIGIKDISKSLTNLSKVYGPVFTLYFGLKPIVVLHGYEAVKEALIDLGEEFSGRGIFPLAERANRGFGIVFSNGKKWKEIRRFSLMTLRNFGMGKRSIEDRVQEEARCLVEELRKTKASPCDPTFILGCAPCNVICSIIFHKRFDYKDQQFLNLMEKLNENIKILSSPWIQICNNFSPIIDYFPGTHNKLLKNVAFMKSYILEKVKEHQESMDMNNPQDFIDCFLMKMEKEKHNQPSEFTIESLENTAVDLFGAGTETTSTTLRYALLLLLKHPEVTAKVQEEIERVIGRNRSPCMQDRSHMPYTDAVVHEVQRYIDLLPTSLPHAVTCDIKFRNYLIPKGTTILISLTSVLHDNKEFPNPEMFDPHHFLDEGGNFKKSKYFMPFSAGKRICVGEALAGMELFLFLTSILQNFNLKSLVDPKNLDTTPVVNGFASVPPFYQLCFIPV

Chain of Cytochrome P450 3A4 (P08684 whole entry): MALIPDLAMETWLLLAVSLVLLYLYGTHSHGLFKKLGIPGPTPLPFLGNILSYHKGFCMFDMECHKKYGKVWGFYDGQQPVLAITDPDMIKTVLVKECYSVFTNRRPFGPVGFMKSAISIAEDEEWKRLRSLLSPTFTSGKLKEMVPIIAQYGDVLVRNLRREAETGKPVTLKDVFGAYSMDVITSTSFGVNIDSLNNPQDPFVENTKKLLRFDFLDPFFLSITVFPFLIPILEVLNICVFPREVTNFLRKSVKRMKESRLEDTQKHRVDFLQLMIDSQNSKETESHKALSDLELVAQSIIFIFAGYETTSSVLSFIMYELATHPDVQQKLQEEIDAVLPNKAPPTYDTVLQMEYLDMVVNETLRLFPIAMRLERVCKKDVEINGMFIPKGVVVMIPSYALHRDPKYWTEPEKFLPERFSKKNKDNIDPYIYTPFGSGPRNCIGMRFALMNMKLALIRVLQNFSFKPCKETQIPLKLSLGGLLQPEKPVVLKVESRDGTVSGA
Chain of Cytochrome P450 2D6 (P10635 whole entry): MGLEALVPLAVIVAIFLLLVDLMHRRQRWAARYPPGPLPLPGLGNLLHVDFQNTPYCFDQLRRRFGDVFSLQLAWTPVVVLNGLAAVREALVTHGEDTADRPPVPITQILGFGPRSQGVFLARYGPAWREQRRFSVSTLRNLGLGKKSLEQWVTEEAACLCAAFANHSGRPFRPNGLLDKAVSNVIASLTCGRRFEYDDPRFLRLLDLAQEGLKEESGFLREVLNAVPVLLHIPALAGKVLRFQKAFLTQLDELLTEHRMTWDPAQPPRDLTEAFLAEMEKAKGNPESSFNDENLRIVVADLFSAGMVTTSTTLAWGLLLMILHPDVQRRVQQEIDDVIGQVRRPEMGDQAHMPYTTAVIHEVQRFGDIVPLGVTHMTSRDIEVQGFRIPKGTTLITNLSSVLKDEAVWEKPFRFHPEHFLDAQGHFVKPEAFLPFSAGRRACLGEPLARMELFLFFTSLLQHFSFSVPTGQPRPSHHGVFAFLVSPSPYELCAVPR
T3 sequence (Q99705 whole entry): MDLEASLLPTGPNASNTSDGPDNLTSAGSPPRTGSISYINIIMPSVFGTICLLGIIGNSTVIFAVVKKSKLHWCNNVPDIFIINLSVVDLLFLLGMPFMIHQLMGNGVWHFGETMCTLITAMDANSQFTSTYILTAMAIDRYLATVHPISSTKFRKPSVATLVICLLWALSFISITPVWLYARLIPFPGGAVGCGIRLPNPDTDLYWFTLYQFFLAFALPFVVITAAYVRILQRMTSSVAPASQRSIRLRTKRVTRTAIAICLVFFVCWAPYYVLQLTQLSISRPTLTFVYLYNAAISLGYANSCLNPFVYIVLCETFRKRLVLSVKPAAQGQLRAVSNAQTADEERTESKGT
Chain of Cytochrome P450 2C19 (P33261 whole entry): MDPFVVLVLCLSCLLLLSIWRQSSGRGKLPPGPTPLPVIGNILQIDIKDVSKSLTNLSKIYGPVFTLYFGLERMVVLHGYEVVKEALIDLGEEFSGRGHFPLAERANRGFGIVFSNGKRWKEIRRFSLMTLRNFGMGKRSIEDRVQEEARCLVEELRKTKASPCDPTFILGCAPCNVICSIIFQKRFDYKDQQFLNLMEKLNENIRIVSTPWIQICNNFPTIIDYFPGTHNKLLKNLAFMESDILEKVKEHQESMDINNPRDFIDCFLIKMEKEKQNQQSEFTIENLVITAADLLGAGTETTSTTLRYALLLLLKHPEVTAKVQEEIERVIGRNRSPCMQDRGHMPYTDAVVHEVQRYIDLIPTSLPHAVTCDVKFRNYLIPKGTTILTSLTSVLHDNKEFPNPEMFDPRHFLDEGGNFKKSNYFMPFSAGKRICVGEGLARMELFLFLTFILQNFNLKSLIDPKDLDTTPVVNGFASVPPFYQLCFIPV

CN1CCc2c(n(C)c3cc(-n4ccc(OCc5ccccc5)cc4=O)ccc23)C1
half-life [1]: 1.05 h
IC50 (Cytochrome P450 3A4): 24000 nM
half-life [2]: > 16.7 h
IC50 (Cytochrome P450 1A2): > 10000 nM
IC50 (Cytochrome P450 2B6): > 10000 nM
solubility at 24 h [3]: 93 µM (≈ 37.2 µg/mL)
Ki [4]: 5.2 nM
IC50 (Cytochrome P450 2D6): > 10000 nM

CN1CCc2c(c3ccc(-n4ccc(OCc5ccccc5)cc4=O)cc3n2C)C1
Kp [5]: 0.9
fraction unbound [6]: 0.016
half-life [1]: > 16.7 h
IC50 (Cytochrome P450 3A4): 67000 nM
AUC(0-t) at 6 h [7]: 27000 ng·h/mL
half-life [2]: 12.8 h
concentration at 6 h [8]: 5030 ng/mL
inhibition [9]: < 55%
IC50 (Cytochrome P450 1A2): > 10000 nM
IC50 (Cytochrome P450 2B6): > 10000 nM
solubility at 24 h [3]: 110 µM (≈ 43.9 µg/mL)
Activity (Mus musculus [10]): 7.2%
Ki [4]: 4.5 nM
IC50 (Cytochrome P450 2D6): > 10000 nM

CSc1ccc(-c2ccn(-c3ccc4c5c(n(C)c4c3)CCNC5)c(=O)c2)cc1
Ki [4]: 2.4 nM

Cn1c2c(c3ccc(-n4ccc(-c5ccc(C(F)(F)F)cc5)cc4=O)cc31)CCNC2
Ki [4]: 11 nM

Cn1c2c(c3ccc(-n4ccc(OCc5ccccc5)cc4=O)cc31)CCNC2
concentration at 6 h [11]: 4010 ng/mL
fraction unbound [6]: 0.059
half-life [1]: 8.03 h
IC50 (Cytochrome P450 3A4): 12000 nM
AUC(0-t) at 6 h [7]: 41300 ng·h/mL
Kp [12]: 0.51
half-life [2]: 7.5 h
IC50 [13]: 14.4 nM
concentration at 6 h [8]: 8030 ng/mL
IC50 (Cytochrome P450 1A2): > 10000 nM
IC50 (Cytochrome P450 2B6): > 10000 nM
solubility at 24 h [3]: > 500 µM
pKa [14]: 8.81
Activity (Mus musculus [10]): 9.1%
Ki [4]: 4.9 nM
IC50 (Cytochrome P450 2D6): > 10000 nM

COc1cc(Cl)ccc1-c1ccn(-c2ccc3c4c(n(C)c3c2)CCNC4)c(=O)c1
Ki [4]: 7 nM

Cn1c2c(c3ccc(-n4ccc(-c5ccccc5)cc4=O)cc31)CNCC2
Ki [4]: 15 nM

CN1CCc2c(n(C)c3cc(-n4ccc(OCc5ccc(Cl)cc5)cc4=O)ccc23)C1
Ki [4]: 7.6 nM

CSc1ccc(-c2ccn(-c3ccc4c5c(n(C)c4c3)CNCC5)c(=O)c2)cc1
Ki [4]: 8.4 nM

Cn1c2c(c3ccc(-n4ccc(OCc5ccc(C(F)(F)F)cc5)cc4=O)cc31)CNCC2
Ki [4]: 6.7 nM

Cn1c2c(c3ccc(-n4ccc(-c5ccc(Cl)cn5)cc4=O)cc31)CCNC2
Ki [4]: 128 nM

COc1ccc(-c2ccn(-c3ccc4c5c(n(C)c4c3)CNCC5)c(=O)c2)c(C)c1
Ki [4]: 14 nM

CN1CCc2c(n(C)c3cc(-n4ccc(-c5ccc(Cl)cc5)cc4=O)ccc23)C1
Ki [4]: 5.6 nM

O=c1cc(OCc2ccccc2)ccn1-c1ccc2c(cnn2CCN2CCCC2)c1
concentration at 6 h [11]: 1380 ng/mL
fraction unbound [6]: 0.086
Activity (Mus musculus [15]): 2.8%
AUC(0-t) at 6 h [7]: 14800 ng·h/mL
Kp [12]: 0.72
concentration at 6 h [8]: 1950 ng/mL
IC50 (CYP1A2): > 10000 nM
pKa [14]: 8.63
Activity (Mus musculus [16]): 6%

Cn1c2c(c3ccc(-n4ccc(OCc5ccc(Cl)cc5)cc4=O)cc31)CNCC2
Ki [4]: 4.2 nM

CN1CCc2c(n(C)c3cc(-n4ccc(-c5ccc(F)cn5)cc4=O)ccc23)C1
Ki [4]: 708 nM

COc1ccc(-c2ccn(-c3ccc4c5c(n(C)c4c3)CNCC5)c(=O)c2)cc1
Ki [4]: 14 nM

Cn1c2c(c3ccc(-n4ccc(-c5ccc(Cl)cc5)cc4=O)cc31)CNCC2
Ki [4]: 2.7 nM

Cn1c2c(c3ccc(-n4ccc(OCc5ccccc5)cc4=O)cc31)CN(CCO)CC2
Ki [4]: 3.6 nM

Cn1c2c(c3ccc(-n4ccc(-c5ccc(Cl)cc5)cc4=O)cc31)CCNC2
Ki [4]: 11 nM

COc1cc(Cl)ccc1-c1ccn(-c2ccc3c4c(n(C)c3c2)CNCC4)c(=O)c1
Ki [4]: 17 nM

CN1CCc2c(n(C)c3cc(-n4ccc(-c5ccc(Cl)cc5Cl)cc4=O)ccc23)C1
Ki [4]: 14 nM

CN1CCc2c(n(C)c3cc(-n4ccc(OCc5ccc(C(F)(F)F)cc5)cc4=O)ccc23)C1
Ki [4]: 25 nM

CC(=O)N1CCc2c(c3ccc(-n4ccc(OCc5ccccc5)cc4=O)cc3n2C)C1
Ki [4]: 168 nM

Cn1c2c(c3ccc(-n4ccc(-c5ccc(C(F)(F)F)cc5)cc4=O)cc31)CNCC2
Ki [4]: 4.2 nM

CN1CCc2c(c3ccc(-n4ccc(-c5ccc(F)cc5)cc4=O)cc3n2C)C1
Ki [4]: 7.8 nM

COc1ccc(-c2ccn(-c3ccc4c5c(n(C)c4c3)CCNC5)c(=O)c2)c(C)c1
Ki [4]: 7.6 nM

Cn1c2c(c3ccc(-n4ccc(-c5ccc(Cl)cc5Cl)cc4=O)cc31)CNCC2
Ki [4]: 7.2 nM

Cn1c2c(c3ccc(-n4ccc(OCc5ccccc5)cc4=O)cc31)CNCC2
IC50 (Cytochrome P450 2C19): > 10000 nM
IC50 (Cytochrome P450 3A4): 68000 nM
half-life [2]: 7.7 h
remaining at 1 h [17]: 98.4%
IC50 (Cytochrome P450 1A2): > 10000 nM
IC50 (Cytochrome P450 2B6): > 10000 nM
solubility at 24 h [3]: 470 µM (≈ 181 µg/mL)
IC50 (Cytochrome P450 2C9): > 10000 nM
Ki [4]: 3.8 nM
IC50 (Cytochrome P450 2D6): > 10000 nM

COc1ccc(-c2ccn(-c3ccc4c5c(n(C)c4c3)CCNC5)c(=O)c2)cc1
Ki [4]: 2.6 nM
